According to the RNAGym collection of RNA variant scans (doi:10.1126/science.aae0568):
Fewer inactive variants are shown than the library holds.

B1: tRNA (parent)
chain: GUUCCGUUGGCGUAAUGGUAACGCGUCUCCCUCCUAAGGAGAAGACUGCGGGUUCGAGUCCCGUACGGAACG

Variants of: B1
Assay: yeast fitness relative to wild type (ratio to wild type); higher = fitter; tRNA-Arg(CCU), competitive growth, 37 C, YPD
Procedure, shortened: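 Genotype frequency changes were the basis for Darwinian fitness relative to wild type. The frequencies came from 100-nucleotide paired-end sequencing of gene amplicons from the start population and each end population of pooled yeast strains with tRNA-Arg(CCU) gene variants at the native locus. Competition ran in YPD at 37°C for 24 hours in six replicates, genotypes needed ≥ 100 starting reads, and estimates < 0.5 were set to 0.5.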

Variant	yeast fitness
G6A G50A G58A	0.698
G6A U19G C33U C34U	≤ 0.5
G6A A20G C60G	≤ 0.5
G6A G9C A21C C30U A45U C55A	0.517
G6A C24U U28A C60U	≤ 0.5
G6A G41C C55G	0.529
G6A G17C G18C A45G G58A	≤ 0.5
G6A G17C U19C C29A A70G	≤ 0.5
G6A A40U C46A	0.657
G6A A21G C46A C55U G56A	≤ 0.5
G6A G12C G18C G41A A43G G48A	≤ 0.5
G6A A20C G23C C27A	≤ 0.5
G6A U8G A45U G48C	≤ 0.5
G6A C31U A43U	0.529
G6A U16A C33G A36U	≤ 0.5
G6A C27U C29A	≤ 0.5
G6A C11G C61G	≤ 0.5
G6A C24U U59C A69C	≤ 0.5
G6A C34A U47G C49G C60G	≤ 0.5
G6A A20C C34A A45U C46U A57C	≤ 0.5
G6A G9C A42U A43U A65G G68A A70C	0.663
G6A A21G G23A G58C	≤ 0.5
G6A U19C G41C	0.67
G6A A57C A65C A70C	0.609

Variant	yeast fitness
G6A A21C C33G	≤ 0.5
G6A C11G A21G C27G C29U U35G G56C G63A U64C G67C	≤ 0.5
G6A C30A C31G G39C	0.534
G6A C24U G58A	0.67
G6A C24U A37U A40U	≤ 0.5
G6A C66U	1.03
G6A U13A U26C C30G A65C	≤ 0.5
G6A C29G U35G C61U	≤ 0.5
G6A G18A G41C	≤ 0.5
G6A C11A C22G	≤ 0.5
G6A G9U	0.774
G6A G9A	0.969
G6A G18C C61G	0.563
G6A A40C G41C G68C	≤ 0.5
G6A G38A	0.812
G6A G38C	0.808
G6A G12A A70U	0.656
G6A C11A C61A	≤ 0.5
G6A C31G C61U	≤ 0.5
G6A C24U A65C	≤ 0.5
G6A G18C C30G C34A A37C C61U A65U	≤ 0.5
G6A G12A	0.764
G6A C11A A40G G56C	≤ 0.5
G6A A20G A45G	0.803

Variant	yeast fitness
G6A A21G	0.965
G6A C24U U54G A65U	≤ 0.5
G6A A45C A70G	0.536
G6A C30A A45U	0.667
G6A U16A C61G G67U	≤ 0.5
G6A C29G U32C A69C	≤ 0.5
G6A U13A A14G G41C	≤ 0.5
G6A G44C G50C A57G	≤ 0.5
G6A G9C A14G	≤ 0.5
G6A U8C G10C	≤ 0.5
G6A C11A A57C G68A	0.549
G6A A45C C46G G51C	≤ 0.5
G6A C22G U53A	≤ 0.5
G6A C11A U47C	≤ 0.5
G6A G12A U16C	0.537
G6A C61U G63C	≤ 0.5
G6A C31A A37C	≤ 0.5
G6A C11U C49G C62U	≤ 0.5
G6A C11A C66U	0.592
G6A C11U C55U	0.814
G6A G18C A21C C33A G56A	≤ 0.5
G6A G9C U32C A36G	≤ 0.5
G6A G9C G44C	0.605
G6A U8C A69C	0.678

Variant	yeast fitness
G6A C11U A69U	0.707
G6A C31G A65G	0.547
G6A A36U A37G A40C C66U	≤ 0.5
G6A C29A A37U G67C	≤ 0.5
G6A C24U U32G A40U U64G	≤ 0.5
G6A C11A C46G	≤ 0.5
G6A A45G	0.928
G6A C24U A40U A45U	≤ 0.5
G6A A21U C62U	≤ 0.5
G6A C27G G38C	≤ 0.5
G6A G18A G23C U26A C30U U35A A43G	≤ 0.5
G6A C27G A45G	0.521
G6A G23C A37U A57G A65C A70U	≤ 0.5
G6A G9C C11G C22A C30U C31G G67U	≤ 0.5
G6A C24U U32G A40U	≤ 0.5
G6A A36C A40U	≤ 0.5
G6A C31G C34G A43U G68C A69G	≤ 0.5
G6A U16G A21G A40G A42U	0.535
G6A G9C G68C	≤ 0.5
G6A C30U A37G	≤ 0.5
G6A C34G G68A	0.556
G6A C22G A69C	0.591
G6A C27G G38C A65C	0.595
G6A G23A C27U C60G G67A	≤ 0.5

Variant	yeast fitness
G6A G10C C30A A69U	0.786
G6A A20G A36G C49G	≤ 0.5
G6A C33G G48A U54C C66G A70C	≤ 0.5
G6A C33G C34G A69U	≤ 0.5
G6A A57C A65C	0.541
G6A C11A C49U A65G	≤ 0.5
G6A C33A U35A G68C	≤ 0.5
G6A C49U G58A A69C	0.605
G6A C24A C27U C29G G44C G68C	≤ 0.5
G6A A20U C46A C55G	≤ 0.5
G6A C27U A42U	≤ 0.5
G6A U19C U28G U32A G38C	≤ 0.5
G6A G39C U54C	≤ 0.5
G6A G38A C61A	≤ 0.5
G6A C62G	0.827
G6A C29G A69C	≤ 0.5
G6A U16C C27G C33A G38C A42G	≤ 0.5
G6A A20U G25A	0.574
G6A A20G	0.897
G6A G12A C22U A42C	≤ 0.5
G6A G9A C29U C46U G67C	≤ 0.5
G6A C24U G67A	0.72
G6A G63C	0.727
G6A C34G C62U G68C	≤ 0.5

Variant	yeast fitness
G6A C27U A69U	0.695
G6A G17C G18C A45G G58C C66U	≤ 0.5
G6A C29A G67C	≤ 0.5
G6A C61A G67A	0.547
G6A G50A C66A	≤ 0.5
G6A U7A	0.749
G6A A42U C62A	0.53
G6A C22U A37G G68A A69G	≤ 0.5
G6A G12A A21G C46A	0.636
G6A G9C C31U C62U G68C	≤ 0.5
G6A U13G C22A U26A C29G C34G G50C	≤ 0.5
G6A G68C A69G	0.568
G6A U8C	0.792
G6A A42G	0.848
G6A A42C	0.894
G6A A42U	0.784
G6A A40G A42G U59C	0.675
G6A C11A A37G G68C	0.562
G6A C30G	0.711
G6A C27G A36C A42C	0.58
G6A G10C A20G C22U G38C U53C C61G	≤ 0.5
G6A C11A A40G G56C A65C G67A	≤ 0.5
G6A C30U U54A	≤ 0.5
G6A C46A	0.97

Variant	yeast fitness
G6A C33G U47A U64G	0.558
G6A G48A	0.886
G6A U16A A36C	≤ 0.5
G6A C24U C61G C62U C66U A69U	≤ 0.5
G6A C11G A37C C60A A70G	≤ 0.5
G6A C34U G39C	≤ 0.5
G6A C30A G39A U47A G63C	≤ 0.5
G6A G9C C46G	0.561
G6A A45C C55G C61U	≤ 0.5
G6A C29A C31G G67A	≤ 0.5
G6A G9C C11G C34U A57U	≤ 0.5
G6A A21C C49A A70G	≤ 0.5
G6A A36G A43C A69C	≤ 0.5
G6A G41A C60G A65G	0.618
G6A A36U C66A G68C	≤ 0.5
G6A G44C A69U	0.586
G6A C31U G51A	0.599
G6A C24U U26G C34A C46G G56A C66U	≤ 0.5
G6A C11G A45U A57G A70G	≤ 0.5
G6A C11A U16C U32G C49G C55A	≤ 0.5
G6A A36U C49G C62U	≤ 0.5
G6A G39C U64C	0.605
G6A C22A U35A	≤ 0.5
